Experimental data as given in ChEMBL document CHEMBL1151452, “Novel trypanocidal analogs of 5'-(methylthio)-adenosine” (Antimicrob Agents Chemother, 2008).
Calls of active or inactive are those of the source. The rule behind the calls is not given here.

Legend:
[1] = test system: Trypanosoma brucei brucei; assay: Antitrypanosomal activity against bloodstream form of Trypanosoma brucei brucei LAB 110 EATRO after 48 hrs by Z1 zoulter counter; format: functional, organism-based; conditions: for IC50: Trypanosoma brucei, LAB 110 EATRO, 48 h
Method in brief: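 Bloodstream forms were grown axenically in HMI-18 (IMDM with 1 μM hypoxanthine and 20% horse serum). Compounds were dissolved in water or DMSO, with final DMSO ≤0.3%. […] Parasites were counted by Coulter counter.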

[2] = test system: Trypanosoma brucei brucei; assay: Activity at bloodstream Trypanosoma brucei brucei 5'-deoxy-5'-(methylthio)-adenosine phosphorylase by spectrophotometry in presence of 50 mM PO4- relative to control; conditions: LAB 110 EATRO
Method in brief: (§1)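 Enzyme was a cell-free extract of bloodstream trypanosomes harvested from rats. It was prepared by freeze-thawing three times in dry ice-methanol, spinning at 5,000 × g for 10 min, and dialysing 1 h (0.05 M Tris-HCl, 0.1 mM EDTA, 1 mM 2-mercaptoethanol, pH 7.4) to remove phosphate. The mix held 0 or 50 mM potassium phosphate pH 7.4, xanthine oxidase and 25–500 μM substrate. Adenine-derived 2,8-dihydroxyadenine was read at 305 nm over 1 h at 37°C. Activity is expressed relative to MTA.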

[3] = test system: Trypanosoma brucei brucei; assay: Activity at bloodstream Trypanosoma brucei brucei 5'-deoxy-5'-(methylthio)-adenosine phosphorylase by spectrophotometry relative to control; set-up: concentration or dose not given beside the values; conditions: LAB 110 EATRO; method in brief: as §1
Mus musculus = species: Mus musculus; assay: Activity at mouse liver 5'-deoxy-5'-(methylthio)-adenosine phosphorylase; set-up: concentration or dose not given beside the values
[4] = test system: Trypanosoma brucei brucei; assay: Growth stimulation of diamidine and melarsoprol-resistant bloodstream form of Trypanosoma brucei brucei isolate KETRI 243-As10-3 at 100 uM after 48 hrs by Z1 zoulter counter; format: functional, organism-based
[5] = test system: Trypanosoma brucei rhodesiense; assay: Growth stimulation of pentamidine and melarsoprol-resistant bloodstream form of Trypanosoma brucei rhodesiense isolate KETRI 243 at 100 uM after 48 hrs by Z1 zoulter counter

| Structure (SMILES) | IC50 [1] [µM] | Activity [2] [%] | Activity [3] [%] | further results |
| --- | --- | --- | --- | --- |
| Nc1ncnc2c1ncn2C[C@H](O)CSCCO | 60 | – | – | – |
| Nc1ncnc2c1ncn2[C@H]1CC[C@@H](CSCCO)O1 | 100 | 17 | 18 | – |
| CC(=O)OCCSC[C@H]1O[C@@H](n2cnc3c(C)ncnc32)[C@H](OC(C)=O)[C@@H]1OC(C)=O | 9.3 | – | – | – |
| CC(=O)OCCSC[C@H]1O[C@@H](n2cnc3c(N)nc(N)nc32)[C@H](OC(C)=O)[C@@H]1OC(C)=O | 12.5 | – | – | – |
| Nc1nc(F)nc2c1ncn2[C@@H]1O[C@H](CSCCO)[C@@H](O)[C@H]1O | 1.9 | 148 | 106 | – |
| OCCSC[C@H]1O[C@@H](n2cnc3c2ncn2ccnc32)[C@H](O)[C@@H]1O | > 100 | 56 | 62 | – |
| Cc1ncnc2c1ncn2[C@@H]1O[C@H](CSCCO)[C@@H](O)[C@H]1O | 24.5 | 2 | 25 | – |
| CCSC[C@H]1O[C@@H](n2cnc3c(N)ncnc32)[C@H](O)[C@@H]1O | – | 76.2 | 26.9 | Activity (Mus musculus): 100% |
| Nc1ncnc2c1ncn2[C@@H]1O[C@H](CSCCO)[C@@H](O)[C@H]1O | 0.54 | 96 | 100 | – |
| CC(=O)OCCSC[C@H]1O[C@@H](n2cnc(C(N)=O)n2)[C@H](OC(C)=O)[C@@H]1OC(C)=O | 26.5 | – | – | – |
| Nc1ncnc2c1nnn2[C@@H]1O[C@H](CSCCO)[C@@H](O)[C@H]1O | 7 | – | – | – |
| CNC[C@H]1O[C@@H](n2cnc3c(N)ncnc32)[C@H](O)[C@@H]1O | > 100 | 4 | 0 | – |
| CC(=O)OCCSC[C@H]1O[C@@H](n2cnc3c(N)nc(F)nc32)[C@H](OC(C)=O)[C@@H]1OC(C)=O | 2.75 | – | – | – |
| Nc1ncnc2c1ncn2[C@@H](CO)O[C@@H](CO)CSCCO | 14 | 44 | 0 | – |
| CC(=O)OCCSC[C@@H]1C[C@@H](OC(C)=O)[C@H](n2cnc3c(N)ncnc32)O1 | 0.64 | – | – | – |
| CC(=O)OCCSC[C@H](COC(C)=O)O[C@H](COC(C)=O)n1cnc2c(N)ncnc21 | 5.3 | – | – | – |
| COC(=O)CSC[C@H]1O[C@@H](n2cnc3c(N)ncnc32)[C@H](O)[C@@H]1O | 130 | 84 | 34 | – |
| CSC[C@H]1O[C@@H](n2cnc3c(N)ncnc32)[C@H](O)[C@@H]1O [METHYLTHIOADENOSINE] | 100 | 100 | 100 | Activity (Mus musculus): 100% |
| CC(=O)OCCSC[C@H]1O[C@@H](n2cnc3c(N)ncnc32)C[C@@H]1OC(C)=O | 22 | – | – | – |
| CC(=O)OCCSC[C@H]1O[C@@H](n2cnc3c(F)ncnc32)[C@H](OC(C)=O)[C@@H]1OC(C)=O | > 100 | – | – | – |
| Nc1ncnc2c1ccn2[C@@H]1O[C@H](CSCCO)[C@@H](O)[C@H]1O | 0.042 | 0 | 0 | – |
| Nc1ncnc2c1ncn2[C@@H]1O[C@H](CSCCO)C[C@H]1O | 12.5 | 39.4 | 37.8 | – |

| Structure (SMILES) | IC50 [1] [µM] | Activity [2] [%] | Activity [3] [%] | further results |
| --- | --- | --- | --- | --- |
| OCCSC[C@H]1O[C@@H](n2cnc3cncnc32)[C@H](O)[C@@H]1O | 34 | 11 | 4 | – |
| OCCSC[C@H]1O[C@@H](n2cnc3c(O)ncnc32)[C@H](O)[C@@H]1O | > 100 | 0 | 0 | – |
| CSC[C@H]1O[C@@H](n2ccc3c(NC(C)=O)ncnc32)[C@H](OC(C)=O)[C@@H]1OC(C)=O | 46 | – | – | – |
| Nc1ncnc2c1ncn2C[C@@H](O)CSCCO | > 100 | – | – | – |
| CC(=O)OCCSC[C@H]1O[C@@H](n2cnc3c2ncn2ccnc32)[C@H](OC(C)=O)[C@@H]1OC(C)=O | 35 | – | – | – |
| NCCCSC[C@H]1O[C@@H](n2cnc3c(N)ncnc32)[C@H](O)[C@@H]1O | > 100 | 46 | 60 | – |
| Nc1ncnc2c1ncn2[C@@H]1O[C@H](CSCCF)[C@@H](O)[C@H]1O | 0.2 | 75.3 | 29.3 | Activity (Mus musculus): 64% |
| Nc1ncnc2c1ncn2[C@H]1C[C@H](O)[C@@H](CSCCO)O1 | > 100 | 100 | 81 | Activity [4]: Active |
| Nc1ncnc2c1ncn2COCCSCCO | 64 | 56 | 78 | – |
| CC(=O)OCCSC[C@H]1O[C@@H](n2ccc3c(N)ncnc32)[C@H](OC(C)=O)[C@@H]1OC(C)=O | 0.145 | – | – | – |
| CC(=O)O[C@@H]1[C@H](OC(C)=O)[C@@H](CSCCF)O[C@H]1n1cnc2c(N)ncnc21 | 0.83 | – | – | – |
| CC(=O)OCCSC[C@H]1O[C@@H](n2cnc3c(N)ncnc32)[C@H](OC(C)=O)[C@@H]1OC(C)=O | 0.32 | – | – | – |
| NC(=O)c1ncn([C@@H]2O[C@H](CSCCO)[C@@H](O)[C@H]2O)n1 | – | 61 | 70 | inhibition (INH) [1]: 9%; Activity [5]: Active |
| OCCSC[C@H]1O[C@@H](n2cnc3c(F)ncnc32)[C@H](O)[C@@H]1O | > 100 | 42 | 60 | – |
| Nc1ncnc2c1ncn2[C@@H]1O[C@H](CSCCCF)[C@@H](O)[C@H]1O | 120 | 47.5 | 31.3 | Activity (Mus musculus): 64% |
| CCCSC[C@H]1O[C@@H](n2cnc3c(N)ncnc32)[C@H](O)[C@@H]1O | 46 | 57.5 | 26 | Activity (Mus musculus): 100% |
| CC(=O)OCCSC[C@H]1O[C@@H](n2cnc3cncnc32)[C@H](OC(C)=O)[C@@H]1OC(C)=O | 3.65 | – | – | – |
| CSC[C@H]1O[C@@H](n2ccc3c(N)ncnc32)[C@H](O)[C@@H]1O | 67 | 0 | 0 | – |
| Nc1nc(N)c2ncn([C@@H]3O[C@H](CSCCO)[C@@H](O)[C@H]3O)c2n1 | 3.9 | 29 | 18 | – |
| Nc1ncnc2c([C@@H]3N[C@H](CSCCO)[C@@H](O)[C@H]3O)c[nH]c12 | > 10 | – | – | – |
| Nc1ncnc2c1ncn2[C@@H]1O[C@H](CSCCCO)[C@@H](O)[C@H]1O | 170 | 72.5 | 27.4 | – |
| NCCSC[C@H]1O[C@@H](n2cnc3c(N)ncnc32)[C@H](O)[C@@H]1O | > 100 | – | – | Activity [5]: Active |
